According to ChEMBL document CHEMBL1629489, “Novel 6-[(hetero)arylamino]thieno[3,2-b]pyridines: synthesis and antitumoral activities” (2010):

Legend:
Assay type in all cases: functional
MCF7 = assay: Growth inhibition of human MCF7 cells after 48 hrs by sulforhodamine B assay; details: MCF7, 48 h
In short: (§1)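 Adherent cells in RPMI-1640 with 5% heat-inactivated FBS, 2 mM glutamine and penicillin/streptomycin at 37 °C and 5% CO₂. Plated at 1.5 × 10⁵ cells/mL (MCF-7) or 0.75 × 10⁵ cells/mL (A375-C5, NCI-H460), then incubated 24 h. Exposed 48 h to five serial dilutions from DMSO stocks (≤0.25% DMSO). SRB staining, absorbance at 492 nm. GI50 is the mean ± SEM of three independent duplicate experiments.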

[1] = Growth inhibition of human A375-C5 cells after 48 hrs by sulforhodamine B assay; details: A375-C5, 48 h; in short: as §1
NCI-H460 = assay: Growth inhibition of human NCI-H460 cells after 48 hrs by sulforhodamine B assay; details: NCI-H460, 48 h; in short: as §1

Row | Structure (SMILES) | GI50 (MCF7) [µM] | GI50 [1] [µM] | GI50 (NCI-H460) [µM]
1 | COC(=O)c1sc2cc(Nc3ccc(OC)cc3)cnc2c1N | 124 | > 150 | 95
2 | COC(=O)c1sc2cc(Nc3ccc(OC)c(OC)c3)cnc2c1N | 30 | 26.3 | 26.2
3 | COC(=O)c1sc2cc(Nc3ccc(F)cc3Br)cnc2c1N | 28.9 | 34 | 31.3
4 | COC(=O)c1sc2cc(Nc3nc4ccccc4s3)cnc2c1N | 6 | 3.5 | 6.4
5 | COC(=O)c1sc2cc(Nc3ccc(OC)cc3OC)cnc2c1N | 26.3 | 27.3 | 26.3
6 | COC(=O)c1sc2cc(Nc3nccc4ccccc34)cnc2c1N | > 150 | > 150 | > 150
7 | COc1cccc2c1C(=O)c1c(O)c3c(c(O)c1C2=O)C[C@@](O)(C(=O)CO)C[C@@H]3O[C@H]1C[C@H](N)[C@H](O)[C@H](C)O1 [DOXORUBICIN] | 0.0433 | 0.13 | 0.0356
8 | COC(=O)c1sc2cc(Nc3ccc4[nH]ccc4c3)cnc2c1N | 18.1 | 17.3 | 15.8
9 | COC(=O)c1sc2cc(Nc3cc(OC)ccc3Cl)cnc2c1N | 22.1 | 25.8 | 21.7
10 | COC(=O)c1sc2cc(Nc3ncccn3)cnc2c1N | > 150 | > 150 | > 150
11 | COC(=O)c1sc2cc(Nc3cccnc3)cnc2c1N | 82.4 | > 150 | 49.4
12 | COC(=O)c1sc2cc(Nc3ccccc3Br)cnc2c1N | 28.9 | 34.1 | 30.9
13 | COC(=O)c1sc2cc(Nc3cc(OC)cc(OC)c3)cnc2c1N | > 150 | > 150 | > 150
14 | COC(=O)c1sc2cc(Nc3ccccn3)cnc2c1N | > 150 | > 150 | > 150
